ChEMBL document CHEMBL1136740, “New active series of growth hormone secretagogues” (J Med Chem, 2003)
Non-standard residues stand in square brackets, D forms with d. Residues, ends and D or L forms follow the SMILES beside them. dTrp(2-Me) = Cc1[nH]c2ccccc2c1C[C@@H](N)C(=O)O; Aib = CC(C)(N)C(=O)O

Legend:
Rattus norvegicus = assay: Ratio of GH release stimulated by 300 ug/kg of compound to that of GH release stimulated by 300 ug/kg of hexarelin in infant rat (sc injection); type: functional
In short: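 Male 10-day-old Sprague-Dawley pups, about 25 g, eight per group. Dosed sc at 300 µg/kg, with solvent as DMSO at final 1:300 dilution. Killed by decapitation 15 min later; trunk-blood plasma GH measured by RIA against the NIDDK rat standard, in ng/mL. Response compared with hexarelin at the same dose.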

[1] = biological target: T1, Growth hormone secretagogue receptor type 1 (Homo sapiens, UniProt Q92847); assay: Binding affinity towards cloned human Growth hormone secretagogue receptor type I in LLC PK-1 cells using [125I][His9]-ghrelin as radioligand; type: cell-based
T1 sequence (Q92847 whole entry): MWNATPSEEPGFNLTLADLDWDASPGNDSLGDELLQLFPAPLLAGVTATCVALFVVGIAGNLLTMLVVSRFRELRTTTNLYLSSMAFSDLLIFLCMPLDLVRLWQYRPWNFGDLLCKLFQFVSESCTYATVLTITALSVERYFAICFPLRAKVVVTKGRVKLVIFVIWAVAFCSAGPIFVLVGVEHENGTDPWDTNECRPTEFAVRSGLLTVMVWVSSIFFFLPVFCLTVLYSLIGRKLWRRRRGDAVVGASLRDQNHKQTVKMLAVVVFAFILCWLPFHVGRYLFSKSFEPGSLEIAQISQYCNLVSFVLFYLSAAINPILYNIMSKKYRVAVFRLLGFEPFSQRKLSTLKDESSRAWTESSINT

[2] = Stimulating GH secretion in dogs after oral administration at dose of 1 mg/kg
Canis familiaris = assay: Concentration in dogs after oral administration at dose of 1 mg/kg after 180 min.; type: ADME, organism-based, Canis lupus familiaris; set-up: dose 1 mg/kg, route oral; conditions: dog, in vivo, 3 h
In short: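 Beagle dogs (4–6, 2–3 years, 11–15 kg, both sexes) dosed 1 mg/kg through an oral-gastric cannula in randomized sequence. Blood drawn from the cephalic vein at −20 min, then at 15–180 min into EDTA tubes. Plasma GH measured by canine GH RIA (sensitivity 0.4 ng/mL). Peak GH and AUC0–180 min by trapezoid method reported as mean ± SEM; sexes pooled.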

[3] = biological target: T1, Growth hormone secretagogue receptor type 1; assay: Binding affinity towards human pituitary Growth hormone secretagogue receptor using [125I][Tyr4]-ghrelin as radioligand

Molecule CC(C)(N)C(=O)N[C@H](Cc1c[nH]c2ccccc12)C(=O)N[C@H](Cc1c[nH]c2ccccc12)NC(=O)Cc1ccccc1 has a Ratio (Rattus norvegicus) of 0.11.

Molecule CNC(C)(C)C(=O)N[C@H](Cc1c[nH]c2ccccc12)C(=O)N[C@@H](Cc1c[nH]c2ccccc12)N(C)C(C)=O has a Ratio (Rattus norvegicus) of 0.2.

With CC(C)(N)C(=O)N[C@H](Cc1c[nH]c2ccccc12)C(=O)N[C@H](Cc1c[nH]c2ccccc12)NC=O [MACIMORELIN] the IC50 [1] was 123 nM, the GH peak [2] was 5.5 µg/L and the “GH AUC 0-180” value (Canis familiaris) was 675.35 µg·min/L. The IC50 [3] was 22.9 nM and the Ratio (Rattus norvegicus) was 1.31.

For CNC(C)(C)C(=O)N[C@H](Cc1c[nH]c2ccccc12)C(=O)N[C@H](Cc1c[nH]c2ccccc12)NC(C)=O, the IC50 [1] was 58 nM, the GH peak [2] was 1.1 µg/L and the “GH AUC 0-180” value (Canis familiaris) was 85.85 µg·min/L. For the same molecule, the IC50 [3] was 74 nM and the Ratio (Rattus norvegicus) was 1.38.

With CCC(=O)N[C@@H](Cc1c[nH]c2ccccc12)NC(=O)[C@@H](Cc1c[nH]c2ccccc12)NC(=O)C(C)(C)N the IC50 [1] was 460 nM, the IC50 [3] was 185 nM and the Ratio (Rattus norvegicus) was 0.69.

CC(=O)N[C@@H](Cc1c[nH]c2ccccc12)NC(=O)[C@@H](Cc1c[nH]c2ccccc12)NC(=O)C1CCNCC1 gave an IC50 [1] of 807 nM, an IC50 [3] greater than 10000 nM and a Ratio (Rattus norvegicus) of 0.53.

For CC(C)(N)C(=O)N[C@@H](Cc1c[nH]c2ccccc12)C(=O)N[C@H](Cc1c[nH]c2ccccc12)NC=O, the Ratio (Rattus norvegicus) was 0.07.

CNC(C)(C)C(=O)N[C@H](Cc1c[nH]c2ccccc12)C(=O)N[C@H](Cc1c[nH]c2ccccc12)NC(=O)C1CCCCN1 (some centres undefined) gave a Ratio (Rattus norvegicus) of 0.85.

CNC(C)(C)C(=O)N[C@H](Cc1c[nH]c2ccccc12)C(=O)N[C@H](Cc1c[nH]c2ccccc12)NC(=O)Cc1ccccc1 showed a Ratio (Rattus norvegicus) of 0.16.

Work on CCOC(=O)N[C@@H](Cc1c[nH]c2ccccc12)NC(=O)[C@@H](Cc1c[nH]c2ccccc12)NC(=O)C(C)(C)N yielded an IC50 [1] of 122 nM, an IC50 [3] of 16.2 nM and a Ratio (Rattus norvegicus) of 0.2.

Molecule CC(=O)N[C@@H](Cc1c[nH]c2ccccc12)NC(=O)[C@@H](Cc1c[nH]c2ccccc12)NC(=O)C1(N)CCNCC1 has a Ratio (Rattus norvegicus) of 0.46.

For CC(C)(N)C(=O)N[C@H](Cc1c[nH]c2ccccc12)C(=O)N[C@H](Cc1c[nH]c2ccccc12)NC(=O)CCC1CCCCC1, the Ratio (Rattus norvegicus) was 0.15.

For CNC(C)(C)C(=O)N[C@H](Cc1c[nH]c2ccccc12)C(=O)N(C)[C@H](Cc1c[nH]c2ccccc12)NC(C)=O, the IC50 [1] was 29.5 nM, the “GH AUC 0-180” value (Canis familiaris) was 262.43 µg·min/L and the IC50 [3] was 25.6 nM.

CC(C)(N)C(=O)N[C@H](Cc1c[nH]c2ccccc12)C(=O)N[C@H](Cc1c[nH]c2ccccc12)NC(=O)Cc1c[nH]c2ccccc12 showed a Ratio (Rattus norvegicus) of 0.16.

Molecule O=CN[C@@H](Cc1c[nH]c2ccccc12)NC(=O)[C@@H](Cc1c[nH]c2ccccc12)NS(=O)(=O)c1ccccc1 has a Ratio (Rattus norvegicus) of 0.14.

With Cc1[nH]c2ccccc2c1C[C@H](NC=O)NC(=O)[C@@H](Cc1c(C)[nH]c2ccccc12)NC(=O)C(C)(C)N the Ratio (Rattus norvegicus) was 0.08.

CC(=O)N[C@@H](Cc1c[nH]c2ccccc12)N(C)C(=O)[C@@H](Cc1c[nH]c2ccccc12)NC(=O)C(C)(C)N gave a Ratio (Rattus norvegicus) of 0.65.

Molecule O=CN[C@@H](Cc1c[nH]c2ccccc12)NC(=O)[C@@H](Cc1c[nH]c2ccccc12)NC(=O)C1CCNCC1 has an IC50 [1] of 1160 nM, an IC50 [3] of 391 nM and a Ratio (Rattus norvegicus) of 0.82.

Molecule CC(=O)N[C@@H](Cc1c[nH]c2ccccc12)NC(=O)[C@@H](Cc1c[nH]c2ccccc12)NC(=O)C(C)(C)N has an IC50 [1] of 228 nM, an IC50 [3] of 3850 nM and a Ratio (Rattus norvegicus) of 0.77.

Molecule NC1(C(=O)N[C@H](Cc2c[nH]c3ccccc23)C(=O)N[C@H](Cc2c[nH]c3ccccc23)NC=O)CCNCC1 has an IC50 [1] of 337 nM, an IC50 [3] of 1790 nM and a Ratio (Rattus norvegicus) of 0.95.

In the case of CC(=O)N[C@@H](Cc1c[nH]c2ccccc12)NC(=O)[C@@H](Cc1c[nH]c2ccccc12)NC(=O)C(C)(C)N(C)C, the IC50 [1] is reported as 440 nM, the IC50 [3] is reported as 20.1 nM and the Ratio (Rattus norvegicus) is reported as 0.15.

For CC(C)(N)C(=O)N[C@H](Cc1c[nH]c2ccccc12)C(=O)N[C@](C)(Cc1c[nH]c2ccccc12)NC=O, the Ratio (Rattus norvegicus) was 0.91.

Work on CN(C)C(C)(C)C(=O)N[C@H](Cc1c[nH]c2ccccc12)C(=O)N[C@H](Cc1c[nH]c2ccccc12)NC=O yielded a Ratio (Rattus norvegicus) of 0.69.

In the case of CC(C)(N)C(=O)N[C@H](COCc1ccccc1)C(=O)N1CCC2(CC1)CN(S(C)(=O)=O)c1ccccc12 [IBUTAMOREN], the “GH AUC 0-180” value (Canis familiaris) is reported as 544.55 µg·min/L.

In the case of CNC(C)(C)C(=O)N[C@H](Cc1c[nH]c2ccccc12)C(=O)N[C@H](Cc1c[nH]c2ccccc12)NC(=O)CCC1CCCCC1, the Ratio (Rattus norvegicus) is reported as 0.16.

CC(C)CC(=O)N[C@H](Cc1c[nH]c2ccccc12)C(=O)N[C@H](Cc1c[nH]c2ccccc12)NC=O showed a Ratio (Rattus norvegicus) of 0.09.

Work on Cc1[nH]c2ccccc2c1C[C@@H](NC=O)NC(=O)[C@@H](Cc1c(C)[nH]c2ccccc12)NC(=O)C(C)(C)N yielded a Ratio (Rattus norvegicus) of 0.12.

For CCC(=O)N[C@@H](Cc1c[nH]c2ccccc12)NC(=O)[C@@H](Cc1c[nH]c2ccccc12)NC(=O)C(C)(C)NC, the IC50 [1] was 167 nM, the IC50 [3] was greater than 10000 nM and the Ratio (Rattus norvegicus) was 0.93.

Work on Cc1[nH]c2ccccc2c1C[C@@H](NC(=O)[C@@H](N)Cc1cnc[nH]1)C(=O)N[C@@H](C)C(=O)N[C@@H](Cc1c[nH]c2ccccc12)C(=O)N[C@H](Cc1ccccc1)C(=O)N[C@@H](CCCCN)C(N)=O [EXAMORELIN] (H-H[dTrp(2-Me)]AW[dF]K-NH2) yielded an IC50 [3] of 18 nM.

Molecule CC(=O)N[C@@H](Cc1c[nH]c2ccccc12)NC(=O)[C@@H](Cc1c[nH]c2ccccc12)NC(=O)CC(C)C has a Ratio (Rattus norvegicus) of 0.11.

Molecule CNC(C)(C)C(=O)N[C@H](Cc1c[nH]c2ccccc12)C(=O)N[C@H](Cc1c[nH]c2ccccc12)NC(=O)Cc1c[nH]c2ccccc12 has a Ratio (Rattus norvegicus) of 0.17.

CN[C@H](Cc1c[nH]c2ccccc12)C(=O)N[C@H](Cc1c[nH]c2ccccc12)NC=O showed a Ratio (Rattus norvegicus) of 0.09.

CC(C)(N)C(=O)N[C@](C)(Cc1c[nH]c2ccccc12)C(=O)N[C@H](Cc1c[nH]c2ccccc12)NC=O gave a Ratio (Rattus norvegicus) of 0.12.

Molecule CC(C)(N)C(=O)N[C@H](Cc1c[nH]c2ccccc12)C(=O)N[C@@H](Cc1c[nH]c2ccccc12)NC=O has a Ratio (Rattus norvegicus) of 0.28.

Cc1[nH]c2ccccc2c1C[C@@H](NC(=O)[C@@H](N)Cc1c[nH]cn1)C(=O)N[C@@H](C)C(=O)N[C@@H](Cc1c[nH]c2ccccc12)C(=O)N[C@H](Cc1ccccc1)C(=O)N[C@@H](CCCCN)C(N)=O [EXAMORELIN] (H-H[dTrp(2-Me)]AW[dF]K-NH2) showed a Ratio (Rattus norvegicus) of 1.

In the case of CNC(C)(C)C(=O)N[C@H](Cc1c[nH]c2ccccc12)C(=O)N[C@H](Cc1c[nH]c2ccccc12)N(C)C(C)=O, the Ratio (Rattus norvegicus) is reported as 1.21.

Work on CC(C)(N)C(=O)N[C@@H](Cc1c[nH]c2ccccc12)C(=O)N[C@@H](Cc1c[nH]c2ccccc12)NC=O yielded a Ratio (Rattus norvegicus) of 0.08.

In the case of CC(C)CC(=O)N[C@@H](Cc1c[nH]c2ccccc12)NC(=O)[C@@H](Cc1c[nH]c2ccccc12)NC(=O)C(C)(C)N, the IC50 [1] is reported as 535 nM, the IC50 [3] is reported as 59.8 nM and the Ratio (Rattus norvegicus) is reported as 0.24.

Molecule Cc1[nH]c2ccccc2c1C[C@@H](NC(=O)[C@@H](Cc1c(C)[nH]c2ccccc12)NC(=O)C(C)(C)N)C(N)=O (H-[Aib]-[dTrp(2-Me)]-[dTrp(2-Me)]-NH2) has a Ratio (Rattus norvegicus) of 0.89.

CNC(C)(C)C(=O)N[C@H](Cc1c[nH]c2ccccc12)C(=O)N[C@](C)(Cc1c[nH]c2ccccc12)NC(C)=O gave a Ratio (Rattus norvegicus) of 1.

With CCNC(=O)N[C@@H](Cc1c[nH]c2ccccc12)NC(=O)[C@@H](Cc1c[nH]c2ccccc12)NC(=O)C(C)(C)N the IC50 [1] was 162 nM, the “GH AUC 0-180” value (Canis familiaris) was 79.54 µg·min/L and the IC50 [3] was 16.9 nM.

With CC(=O)N[C@@H](Cc1c[nH]c2ccccc12)NC(=O)[C@@H](Cc1c[nH]c2ccccc12)NC(C)=O the Ratio (Rattus norvegicus) was 0.13.

CNC(C)(C)C(=O)N[C@H](Cc1c[nH]c2ccccc12)C(=O)N[C@H](Cc1c[nH]c2ccccc12)NC(=O)CC(C)C showed an IC50 [1] of 397 nM, an IC50 [3] of 213 nM and a Ratio (Rattus norvegicus) of 0.1.

For CNC(C)(C)C(=O)N[C@H](Cc1c[nH]c2ccccc12)C(=O)N[C@H](Cc1c[nH]c2ccccc12)NC=O, the IC50 [1] was 22.7 nM, the IC50 [3] was 39 nM and the Ratio (Rattus norvegicus) was 0.64.

With CS(=O)(=O)N[C@H](Cc1c[nH]c2ccccc12)C(=O)N[C@H](Cc1c[nH]c2ccccc12)NC=O the Ratio (Rattus norvegicus) was 0.09.

With CC(C)(N)C(=O)N[C@H](Cc1c[nH]c2ccccc12)C(=O)N[C@H](Cc1c[nH]c2ccccc12)NC(=O)C1CCCCN1 (some centres undefined) the IC50 [1] was 116 nM, the “GH AUC 0-180” value (Canis familiaris) was 87.06 µg·min/L and the IC50 [3] was 21.5 nM.

With Cc1[nH]c2ccccc2c1C[C@@H](NC(=O)[C@H](Cc1c[nH]cn1)NC(=O)[C@H](C)NC(=O)[C@@H](N)Cc1ccc(O)cc1)C(=O)N[C@@H](C)C(=O)N[C@@H](Cc1c[nH]c2ccccc12)C(=O)N[C@H](Cc1ccccc1)C(=O)N[C@@H](CCCCN)C(N)=O (H-YAH[dTrp(2-Me)]AW[dF]K-NH2) the IC50 [1] was 286 nM and the IC50 [3] was 12 nM.
